Reference: ChEMBL document CHEMBL2040734, “Benzothiazoles: search for anticancer agents” (2012)

What was measured:
Format in all cases: functional
[1] = test system: HOP-62; test: Cytotoxicity against human HOP62 cells assessed as cell growth at 0.01 uM after 48 hrs by sulforhodamine B assay; details: HOP-62, 48 h, read-out: Activity
Outline: (§1)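 Five-dose NCI panel run at 0.01, 0.1, 1, 10 and 100 µM. Cells were in RPMI 1640 with 5% FBS and 2 mM L-glutamine, seeded at 5000–40,000 cells/well and pre-incubated 24 h. Drug was diluted from a DMSO stock into medium with 50 µg/ml gentamicin. Exposure was 48 h at 37 °C, 5% CO2. Cells were fixed with cold TCA and stained with 0.4% SRB, read at 515 nm. Percent growth came from time-zero, control and test absorbances.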

[2] = test system: HCT-116; test: Cytotoxicity against human HCT116 cells assessed as cell growth at 0.1 uM after 48 hrs by sulforhodamine B assay; details: HCT-116, 48 h, read-out: Activity; outline: as §1
[3] = test system: NCI-H23; test: Cytotoxicity against human NCI-H23 cells assessed as cell growth at 10 uM after 48 hrs by sulforhodamine B assay; details: NCI-H23, 48 h, read-out: Activity
[4] = test system: SNB-19; test: Growth inhibition of human SNB19 cells after 48 hrs by sulforhodamine B assay; details: SNB-19, 48 h
Outline: (§2)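 Adherent NCI-60 lines were grown in RPMI 1640 with 5% FBS and 2 mM L-glutamine, plated at 5000–40,000 cells/well and preincubated 24 h. They were then exposed to five concentrations (0.01–100 µM, from a DMSO stock) for 48 h at 37 °C, 5% CO2. Cells were fixed with cold TCA (10% final, 60 min, 4 °C) and stained with 0.4% SRB. Dye was solubilized in 10 mM Tris base and A515 read. GI50 was derived from time-zero, control and treated absorbances.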

[5] = test system: DU-145; test: Cytotoxicity against human DU145 cells assessed as cell growth at 1 uM after 48 hrs by sulforhodamine B assay; details: DU-145, 48 h, read-out: Activity
Outline: (§3)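 NCI-60 five-dose screen. Cells were grown in RPMI 1640 with 5% FBS and 2 mM L-glutamine and preincubated 24 h. Compound (DMSO stock) was tested at 0.01, 0.1, 1, 10 and 100 µM for 48 h at 37 °C. Cells were fixed in situ with cold TCA (final 10%) and stained with 0.4% SRB. A515 was read, and percent growth was calculated against time-zero and control plates.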

[6] = test system: MDA-MB-435; test: Cytotoxicity against human MDA-MB-435 cells assessed as cell growth at 0.1 uM after 48 hrs by sulforhodamine B assay; details: MDA-MB-435, 48 h, read-out: Activity
[7] = test system: RXF 393; test: Cytotoxicity against human RXF393 cells assessed as cell growth at 0.01 uM after 48 hrs by sulforhodamine B assay; details: RXF 393, 48 h, read-out: Activity
[8] = test system: SW-620; test: Cytotoxicity against human SW620 cells assessed as cell growth at 0.1 uM after 48 hrs by sulforhodamine B assay; details: SW-620, 48 h, read-out: Activity
[9] = test system: M14; test: Cytotoxicity against human M14 cells assessed as cell growth at 10 '-5 M after 48 hrs by sulforhodamine B assay; details: M14, 48 h, read-out: Activity
[10] = test system: UACC-257; test: Growth inhibition of human UACC257 cells after 48 hrs by sulforhodamine B assay; details: UACC-257, 48 h; for CC50: read-out: LC50 (the source's name); outline: as §2
[11] = test system: SF-268; test: Cytotoxicity against human SF268 cells assessed as cell growth at 100 uM after 48 hrs by sulforhodamine B assay; details: SF-268, 48 h, read-out: Activity
[12] = test system: OVCAR-3; test: Cytotoxicity against human OVCAR3 cells assessed as cell growth at 10 uM after 48 hrs by sulforhodamine B assay; details: OVCAR-3, 48 h, read-out: Activity
[13] = test system: MDA-MB-435; test: Cytotoxicity against human MDA-MB-435 cells assessed as cell growth at 10 '-5 M after 48 hrs by sulforhodamine B assay; details: MDA-MB-435, 48 h, read-out: Activity
[14] = test system: NCI-H460; test: Growth inhibition of human NCI-H460 cells after 48 hrs by sulforhodamine B assay; details: NCI-H460, 48 h; outline: as §2
[15] = test system: COLO 205; test: Cytotoxicity against human COLO205 cells assessed as cell growth at 0.1 uM after 48 hrs by sulforhodamine B assay; details: COLO 205, 48 h, read-out: Activity; outline: as §3
[16] = test system: UO-31; test: Cytotoxicity against human UO31 cells assessed as cell growth at 10 '-5 M after 48 hrs by sulforhodamine B assay; details: UO-31, 48 h, read-out: Activity
[17] = test system: MDA-MB-468; test: Cytotoxicity against human MDA-MB-468 cells assessed as cell growth at 1 uM after 48 hrs by sulforhodamine B assay; details: MDA-MB-468, 48 h, read-out: Activity
[18] = test system: CCRF-CEM; test: Cytotoxicity against human CCRF-CEM cells assessed as cell growth at 1 uM after 48 hrs by sulforhodamine B assay; details: read-out: Activity
Outline: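 CCRF-CEM suspension leukemia cells in RPMI 1640 with 5% FBS and 2 mM L-glutamine, plated 24 h before dosing. Five concentrations (0.01–100 µM) were applied from a DMSO stock for 48 h at 37 °C. Settled cells were fixed with 80% TCA (final 16%) and stained with SRB, with read-out at 515 nm. Percent growth was derived from time-zero and control absorbances.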

[19] = test system: MCF7; test: Cytotoxicity against human MCF7 cells assessed as cell growth at 10 uM after 48 hrs by sulforhodamine B assay; details: MCF7, 48 h, read-out: Activity
[20] = test system: NCI/ADR-RES; test: Cytotoxicity against human NCI/ADR-RES cells assessed as cell growth at 1 uM after 48 hrs by sulforhodamine B assay; details: read-out: Activity
[21] = test system: SF-268; test: Cytotoxicity against human SF268 cells assessed as cell growth at 10 uM after 48 hrs by sulforhodamine B assay; details: SF-268, 48 h, read-out: Activity
[22] = test system: ACHN; test: Cytotoxicity against human ACHN cells assessed as cell growth at 100 uM after 48 hrs by sulforhodamine B assay; details: read-out: Activity; outline: as §3
[23] = test system: HT-29; test: Cytotoxicity against human HT-29 cells assessed as cell growth at 10 '-5 M after 48 hrs by sulforhodamine B assay; details: HT-29, 48 h, read-out: Activity
Outline: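 Primary one-dose screen across the NCI 60-line panel at 10 µM. Cells were grown in RPMI 1640 with 5% FBS and 2 mM L-glutamine and held 24 h before drug. Drug was diluted from a DMSO concentrate. Exposure was 48 h at 37 °C, 5% CO2. Cells were fixed with TCA and stained with SRB, with absorbance read at 515 nm. Percent growth was calculated against time-zero and untreated control.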

[24] = test system: SNB-19; test: Cytotoxicity against human SNB19 cells assessed as cell growth at 10 '-5 M after 48 hrs by sulforhodamine B assay; details: SNB-19, 48 h, read-out: Activity
[25] = test system: SF-295; test: Cytotoxicity against human SF295 cells assessed as cell growth at 1 uM after 48 hrs by sulforhodamine B assay; details: SF-295, 48 h, read-out: Activity
[26] = test system: HCT-116; test: Growth inhibition of human HCT116 cells after 48 hrs by sulforhodamine B assay; details: HCT-116, 48 h; for CC50: read-out: LC50 (the source's name); outline: as §2

SMILES | growth at 0.01 µM [1] [%] | growth at 0.1 µM [2] [%] | growth at 10 µM [3] [%] | GI50 [4] [µM] | LC50 (concentration causing 50% net cell kill) [4] [µM] | TGI [4] [µM] | growth at 1 µM [5] [%] | growth at 0.1 µM [6] [%] | growth at 0.01 µM [7] [%] | growth at 0.1 µM [8] [%] | growth at 10 µM [9] [%] | GI50 [10] [µM] | TGI [10] [µM] | CC50 [10] [µM] | growth at 100 µM [11] [%] | growth at 10 µM [12] [%] | growth at 10 µM [13] [%] | TGI [14] [µM] | growth at 0.1 µM [15] [%] | growth at 10 µM [16] [%] | other results
Cc1ccc2nc(Nc3c(C)cccc3C)sc2c1 | 109 | 103 | 58 | 5.83 | > 100 | > 100 | 94 | 86 | 94 | 94 | 26.2 | > 100 | > 100 | > 100 | 34 | 52 | -23.7 | > 100 | 112 | 43.7 | LC50 (concentration killing 50% of cells) [14]: > 100 µM; growth at 1 µM [17]: 21%; growth at 1 µM [18]: 72%; growth at 10 µM [19]: 19%; growth at 1 µM [20]: 40%; growth at 10 µM [21]: 64%; growth at 100 µM [22]: 49%; growth at 10 µM [23]: 9.15%; growth at 10 µM [24]: 59.5%; growth at 1 µM [25]: 44%; GI50 [26]: 2.3 µM; TGI [26]: > 100 µM; CC50 [26]: > 100 µM
Clc1cccc(Cl)c1Nc1nc2cccc(Cl)c2s1 | 104 | 99 | -71 | 1.34 | 6.74 | 3 | 75 | 87 | 94 | 91 | -61.3 | 1.35 | 3.1 | 7.09 | -56 | -96 | -55.9 | 2.97 | 94 | -55.1 | GI50 [14]: 1.32 µM; growth at 1 µM [17]: 23%; growth at 1 µM [18]: 62%; growth at 10 µM [19]: -86%; growth at 1 µM [20]: 36%; growth at 10 µM [21]: -87%; growth at 100 µM [22]: -100%; growth at 10 µM [23]: -67.6%; growth at 10 µM [24]: 13.8%; growth at 1 µM [25]: 33%; GI50 [26]: 1.01 µM; TGI [26]: 2.19 µM; CC50 [26]: 4.75 µM
